Measured values: ChEMBL document CHEMBL4699450, “Nonclassical Phenyl Bioisosteres as Effective Replacements in a Series of Novel Open-Source Antimalarials” (J Med Chem, 2020)
≈ marks a conversion by molar mass, not a printed value. Calls of active or inactive are those of the source. The calls are words filed in the database; no cut-off is given here.

Columns and labels:
Plasmodium falciparum = assay: Antiplasmodial activity against Plasmodium falciparum 3D7 by SYBR green-I fluorescence dye based fluorescence assay; assay type: functional, organism-based
Method in brief: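 P. falciparum 3D7 grown in human red cells (1.25% or 5% suspension) in RPMI 1640 with 0.5% Albumax II, 12 mM bicarbonate, 0.2 mM hypoxanthine, pH 7.3, gentamicin, 37 °C, 1% O2/3% CO2. Ten-point dose-response, 1-in-3 dilutions; SYBR Green I DNA fluorescence (ex 485/em 528 nm); mefloquine control; percent inhibition vs high/no-inhibition controls; four-parameter fit; IC50 from ≥3 independent experiments.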

[1] = target: Voltage-gated inwardly rectifying potassium channel KCNH2 (Homo sapiens, UniProt Q12809); assay: Inhibition of human ERG
[2] = Distribution coefficient, logD of compound at pH 7.4 by HPLC analysis; assay type: physicochemical; conditions: octanol/water
Method in brief: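 LogD at pH 7.4 estimated by gradient HPLC, correlating retention (mean of 2 injections) against standards of known partition coefficient.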

[3] = Kinetic solubility in pH 6.5 phosphate buffer after 30 mins by nephelometry; assay type: physicochemical; conditions: read-out: Kinetic_solubility
Method in brief: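 DMSO stock spiked into pH 6.5 phosphate buffer at 7 concentrations, final DMSO 1%; after 30 min precipitation read by nephelometry to give a solubility range.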

[4] = Half life in human liver microsomes at 1 uM in presence of NADPH-regenerating system; assay type: ADME, Microsome
[5] = Half life in mouse liver microsomes at 1 uM in presence of NADPH-regenerating system; assay type: ADME, Microsome

Chain of Voltage-gated inwardly rectifying potassium channel KCNH2 (Q12809 whole entry): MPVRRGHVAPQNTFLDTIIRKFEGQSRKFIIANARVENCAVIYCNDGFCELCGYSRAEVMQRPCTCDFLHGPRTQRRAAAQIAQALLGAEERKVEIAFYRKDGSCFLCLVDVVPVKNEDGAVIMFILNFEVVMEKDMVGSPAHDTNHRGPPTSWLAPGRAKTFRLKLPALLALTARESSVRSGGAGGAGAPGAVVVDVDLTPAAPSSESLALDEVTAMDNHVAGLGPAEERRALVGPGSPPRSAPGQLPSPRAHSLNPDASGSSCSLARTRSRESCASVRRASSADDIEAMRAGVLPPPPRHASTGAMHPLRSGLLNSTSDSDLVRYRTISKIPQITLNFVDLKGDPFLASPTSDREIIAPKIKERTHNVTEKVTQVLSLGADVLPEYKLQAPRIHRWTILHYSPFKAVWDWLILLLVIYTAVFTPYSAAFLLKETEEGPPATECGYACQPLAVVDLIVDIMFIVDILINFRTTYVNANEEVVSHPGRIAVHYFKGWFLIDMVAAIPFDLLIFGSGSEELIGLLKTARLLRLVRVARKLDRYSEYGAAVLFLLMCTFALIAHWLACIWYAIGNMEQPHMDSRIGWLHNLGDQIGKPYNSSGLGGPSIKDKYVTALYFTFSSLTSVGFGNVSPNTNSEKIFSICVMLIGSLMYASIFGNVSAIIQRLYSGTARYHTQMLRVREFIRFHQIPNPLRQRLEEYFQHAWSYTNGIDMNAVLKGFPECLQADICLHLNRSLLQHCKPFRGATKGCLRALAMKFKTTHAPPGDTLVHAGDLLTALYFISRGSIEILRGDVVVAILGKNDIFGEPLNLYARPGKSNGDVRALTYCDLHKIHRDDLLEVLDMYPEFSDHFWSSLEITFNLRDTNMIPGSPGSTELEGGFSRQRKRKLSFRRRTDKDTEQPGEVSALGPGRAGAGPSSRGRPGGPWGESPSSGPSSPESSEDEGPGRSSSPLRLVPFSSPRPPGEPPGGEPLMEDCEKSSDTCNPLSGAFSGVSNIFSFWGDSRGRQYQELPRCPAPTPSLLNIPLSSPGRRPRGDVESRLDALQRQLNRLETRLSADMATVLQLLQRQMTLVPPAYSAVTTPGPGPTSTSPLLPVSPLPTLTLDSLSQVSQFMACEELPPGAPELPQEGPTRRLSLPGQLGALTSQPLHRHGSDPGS

Row | Structure (SMILES) | Activity (Plasmodium falciparum) | other results
1 | CC(C)(C)OC(=O)N1CCC(c2nnc3cncc(OCCc4ccccc4)n23)CC1 | inactive | 
2 | FC(F)Oc1ccc(-c2nnc3cncc(OCCC45C6C7C8C6C4C8C75)n23)cc1 (stereo unspecified) | Active | IC50 [1]: 4.26 µM; logD [2]: 4.3; solubility kinetic at 0.5 h [3]: < 1.6 µg/mL; half-life at 1 µM [4]: 9 min; half-life at 1 µM [5]: 3 min
3 | FC(F)Oc1ccc(-c2nnc3cncc(OCCN4CC5(COC5)C4)n23)cc1 | inactive | 
4 | c1ccc(CCOc2cncc3nnc(C4CCNCC4)n23)cc1 | inactive | 
5 | FC(F)Oc1ccc(-c2nnc3cncc(OC[C@H]4C[C@@H]5C[C@@H]4[C@H]4O[C@@H]54)n23)cc1 | inactive | 
6 | FC(F)Oc1ccc(-c2nnc3cncc(OCCN4CCNCC4)n23)cc1 | inactive | 
7 | FC(F)Oc1ccc(-c2nnc3cncc(OCCN4CCCC4)n23)cc1 | inactive | 
8 | FC(F)Oc1ccc(-c2nnc3cncc(Oc4ccccc4)n23)cc1 | inactive | 
9 | FC(F)Oc1ccc(-c2nnc3cncc(OCCc4ccccc4)n23)cc1 |  | IC50 [1]: 7.41 µM; logD [2]: 3.7; solubility kinetic at 0.5 h [3]: 6.3 µg/mL (≈ 16.5 µM); half-life at 1 µM [4]: 26 min; half-life at 1 µM [5]: 7 min
10 | FC(F)Oc1ccc(-c2nnc3cncc(OCC45CC(C(F)F)(C4)C5)n23)cc1 | Active | logD [2]: 3.6; solubility kinetic at 0.5 h [3]: 6.3 µg/mL (≈ 15.4 µM); half-life at 1 µM [4]: 190 min; half-life at 1 µM [5]: 66 min
11 | CC(C)(C)OC(=O)N1CCN(CCOc2cncc3nnc(-c4ccc(OC(F)F)cc4)n23)CC1 | inactive | 
12 | c1ccc(CCOc2cncc3nnc(C4CCOC4)n23)cc1 (stereo unspecified) | inactive | 
13 | FC(F)Oc1ccc(-c2nnc3cncc(OCCN4CCCCC4)n23)cc1 | inactive | 
14 | FC(F)Oc1ccc(-c2nnc3cncc(OC[C@H]4C[C@@H]5C[C@@H]4[C@@H]4O[C@H]54)n23)cc1 | inactive | 
15 | CC(C)(C)OC(=O)N1CCC(c2nnc3cncc(OCCc4ccccc4)n23)C1 (stereo unspecified) | inactive | 
16 | c1ccc(CCOc2cncc3nnc(C4CCNC4)n23)cc1 (stereo unspecified) | inactive | 
17 | c1ccc(CCOc2cncc3nnc(C4CCOCC4)n23)cc1 | inactive | 
18 | FC(F)Oc1ccc(-c2nnc3cncc(OCCC4COC4)n23)cc1 | inactive | 
